Calls of active or inactive are those of the source. The calls are words filed in the database; no cut-off is given here.
Tests used:
Homo sapiens = species on record: Homo sapiens; assay: Inhibition of MEK/ERK1 (unknown origin) using MBP/[gamma-32P]ATP as substrate after 10 mins by scintillation counting
In short: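 Compound at 10–150 μM in MOPS pH 7.2 buffer with β-glycerophosphate, EGTA, orthovanadate and DTT. [γ-32P]ATP at 10 μCi/reaction, 10 min at 30°C. Phosphorylated MBP was captured on P81 paper and counted by scintillation. Run in quadruplicate and given as % of no-compound control.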

NIH3T3 = assay: Cytotoxicity against mouse NIH/3T3 cells by crystal violet assay; type: cell-based
In short: (§1)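 Parental NIH-3T3 fibroblasts and Ha-Ras-transfected RAS-3T3 cells were grown in DMEM with 10% FBS, […] and antibiotic-antimycotic at 37°C in 5% CO2. Growth retardation/cytotoxicity was read by crystal violet staining. Compounds came from 10 mM DMSO stocks.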

[1] = Cytotoxicity against mouse RAS-3T3 cells by crystal violet assay; type: functional, cell-based; conditions: NIH3T3; in short: as §1
[2] = target: Mitogen-activated protein kinase 3 (Homo sapiens) (UniProt P27361); assay: Competitive inhibition of activated ERK1 (unknown origin) using […] as substrate
In short: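 Activated pERK1 (20 ng) with inhibitor held at 5 μM and MBP varied from 0.2 to 200 μg per reaction. Non-radioactive ATP at 0.2 μM. Remaining ATP was measured by luciferase luminescence, and activity was taken from ATP consumption. Controls lacked inhibitor but had matching MBP amounts. Mean ± SD from 3 independent experiments.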

[3] = target: Receptor-type tyrosine-protein kinase FLT3 (Homo sapiens) (UniProt P36888); assay: Inhibition of FLT3 (unknown origin) at 10 uM
In short: (§2)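 ADP-Glo luminescent kinase assay. Inhibitor at 10 μM was preincubated with kinase (1 ng) for 10 min at 25°C. Substrate (10–60 μM) and ATP (25 μM) were then added and the mix incubated 1 h at 24°C. ADP-Glo reagent was added for 40 min, then detection reagent for 30 min, and luminescence was read. Activity is given as % of uninhibited kinase. Mean ± SD of 2 independent experiments.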

[4] = target: Insulin-like growth factor 1 receptor (Homo sapiens) (UniProt P08069); assay: Inhibition of IGF1R (unknown origin) at 10 uM; in short: as §2
[5] = target: T1, Aurora kinase A (Homo sapiens) (UniProt O14965); assay: Inhibition of aurora-A (unknown origin) at 10 uM; in short: as §2
T1 sequence (whole entry): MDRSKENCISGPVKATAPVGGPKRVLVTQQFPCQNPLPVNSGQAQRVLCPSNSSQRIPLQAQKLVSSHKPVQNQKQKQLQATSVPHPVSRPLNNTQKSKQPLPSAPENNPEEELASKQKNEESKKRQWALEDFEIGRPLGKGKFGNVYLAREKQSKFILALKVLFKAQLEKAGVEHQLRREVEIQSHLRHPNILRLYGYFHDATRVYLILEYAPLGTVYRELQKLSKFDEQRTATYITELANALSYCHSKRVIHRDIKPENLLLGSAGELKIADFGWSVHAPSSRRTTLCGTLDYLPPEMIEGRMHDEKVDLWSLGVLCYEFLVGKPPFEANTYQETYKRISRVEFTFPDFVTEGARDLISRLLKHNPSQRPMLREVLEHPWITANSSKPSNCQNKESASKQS

[6] = target: TRAF2 and NCK-interacting protein kinase (Homo sapiens) (UniProt Q9UKE5); assay: Inhibition of TNIK (unknown origin) at 10 uM; in short: as §2
[7] = target: T2, Tyrosine-protein kinase JAK3 (Homo sapiens) (UniProt P52333); assay: Inhibition of JAK3 (unknown origin) at 10 uM; in short: as §2
T2 sequence (whole entry): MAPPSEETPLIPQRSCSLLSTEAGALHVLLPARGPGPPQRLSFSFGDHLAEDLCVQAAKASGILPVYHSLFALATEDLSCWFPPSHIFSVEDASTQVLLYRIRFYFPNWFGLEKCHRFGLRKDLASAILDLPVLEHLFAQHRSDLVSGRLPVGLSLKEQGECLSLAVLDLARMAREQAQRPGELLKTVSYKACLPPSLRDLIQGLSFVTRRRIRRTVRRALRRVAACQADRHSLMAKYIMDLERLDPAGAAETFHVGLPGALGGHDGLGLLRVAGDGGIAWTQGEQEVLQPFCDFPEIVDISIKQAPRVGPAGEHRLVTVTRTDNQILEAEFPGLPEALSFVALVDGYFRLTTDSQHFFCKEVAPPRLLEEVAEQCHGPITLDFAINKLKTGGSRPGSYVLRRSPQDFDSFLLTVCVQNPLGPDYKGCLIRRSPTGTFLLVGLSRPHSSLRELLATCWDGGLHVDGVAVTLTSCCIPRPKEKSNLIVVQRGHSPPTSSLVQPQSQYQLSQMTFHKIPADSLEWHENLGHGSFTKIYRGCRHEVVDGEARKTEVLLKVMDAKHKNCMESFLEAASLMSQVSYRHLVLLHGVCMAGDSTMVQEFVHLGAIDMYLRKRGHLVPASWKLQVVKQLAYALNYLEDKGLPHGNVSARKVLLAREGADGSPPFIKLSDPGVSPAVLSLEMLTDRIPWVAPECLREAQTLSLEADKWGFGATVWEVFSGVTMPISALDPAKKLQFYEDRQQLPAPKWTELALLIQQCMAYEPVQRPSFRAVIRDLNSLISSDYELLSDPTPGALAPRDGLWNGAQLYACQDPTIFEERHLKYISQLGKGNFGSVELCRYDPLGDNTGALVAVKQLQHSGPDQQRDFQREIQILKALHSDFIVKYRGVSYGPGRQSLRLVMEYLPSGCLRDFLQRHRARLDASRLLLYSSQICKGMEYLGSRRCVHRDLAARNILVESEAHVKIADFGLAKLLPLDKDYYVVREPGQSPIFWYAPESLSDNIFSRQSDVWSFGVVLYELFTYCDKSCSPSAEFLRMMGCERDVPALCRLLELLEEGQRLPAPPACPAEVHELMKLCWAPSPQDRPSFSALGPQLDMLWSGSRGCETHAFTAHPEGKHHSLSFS

RAS-3T3 [8] = assay: Inhibition of MEK-mediated ERK1/2 phosphorylation in mouse RAS-3T3 cells at 40 uM by ELISA; type: cell-based
In short: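 RAS-3T3 cells were pre-starved overnight in 2% FBS, then treated with compound in 10% FBS medium for 4 h. Lysates were assayed with a pERK1/2-specific sandwich ELISA and absorbance read at 405 nm. Untreated cells were controls.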

[9] = target: Platelet-derived growth factor receptor beta (Homo sapiens) (UniProt P09619); assay: Inhibition of PDGFRbeta (unknown origin) at 10 uM; in short: as §2
[10] = target: Serine/threonine-protein kinase pim-1 (Homo sapiens) (UniProt P11309); assay: Inhibition of PIM1 (unknown origin) at 10 uM; in short: as §2
[11] = target: Tyrosine-protein kinase JAK2 (Homo sapiens) (UniProt O60674); assay: Inhibition of JAK2 (unknown origin) at 10 uM; in short: as §2
[12] = target: Mitogen-activated protein kinase 3 (Homo sapiens) (UniProt P27361); assay: Inhibition of activated ERK1 (unknown origin) using […] as substrate
In short: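 Activated pERK1 (20 ng) with MBP (20 μg) and compound at final 0.05–5 μM. Non-radioactive ATP at 0.2 μM. Residual ATP was measured by luciferase luminescence, and relative activity was derived from ATP consumption versus compound-free control. Mean ± SD from 3 independent experiments.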

[13] = target: Tyrosine-protein kinase BTK (Homo sapiens) (UniProt Q06187); assay: Inhibition of BTK (unknown origin) at 10 uM; in short: as §2
[14] = target: Epidermal growth factor receptor (Homo sapiens) (UniProt P00533); assay: Inhibition of EGFR (unknown origin) at 10 uM; in short: as §2
[15] = target: Fibroblast growth factor receptor 2 (Homo sapiens) (UniProt P21802); assay: Inhibition of FGFR2 (unknown origin) at 10 uM; in short: as §2
[16] = target: Vascular endothelial growth factor receptor 2 (Homo sapiens) (UniProt P35968); assay: Inhibition of KDR (unknown origin) at 10 uM; in short: as §2
[17] = target: ALK tyrosine kinase receptor (Homo sapiens) (UniProt Q9UM73); assay: Inhibition of ALK (unknown origin) at 10 uM; in short: as §2
RAS-3T3 [18] = assay: Inhibition of MEK in mouse RAS-3T3 cells assessed as effect on unphosphorylated ERK1/2 at 40 uM by Western-blot analysis; type: cell-based
In short: (§3)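 RAS-3T3 cells were starved overnight in 2% FBS, then given 10% FBS medium with compound for 4 h. Cells were lysed in Triton X-100/Tris/EDTA/NaCl buffer with protease inhibitors. 50 μg of protein was run on 10% SDS-PAGE and blotted to nitrocellulose, with loading checked by Ponceau. Blots were probed with anti-pERK and anti-total ERK antibodies and detected by HRP chemiluminescence. Untreated cells were controls.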

RAS-3T3 [19] = assay: Inhibition of MEK-mediated ERK1/2 phosphorylation in mouse RAS-3T3 cells at 40 uM by Western-blot analysis; type: cell-based; in short: as §3

Chain of Mitogen-activated protein kinase 3 (Homo sapiens) (P27361 whole entry): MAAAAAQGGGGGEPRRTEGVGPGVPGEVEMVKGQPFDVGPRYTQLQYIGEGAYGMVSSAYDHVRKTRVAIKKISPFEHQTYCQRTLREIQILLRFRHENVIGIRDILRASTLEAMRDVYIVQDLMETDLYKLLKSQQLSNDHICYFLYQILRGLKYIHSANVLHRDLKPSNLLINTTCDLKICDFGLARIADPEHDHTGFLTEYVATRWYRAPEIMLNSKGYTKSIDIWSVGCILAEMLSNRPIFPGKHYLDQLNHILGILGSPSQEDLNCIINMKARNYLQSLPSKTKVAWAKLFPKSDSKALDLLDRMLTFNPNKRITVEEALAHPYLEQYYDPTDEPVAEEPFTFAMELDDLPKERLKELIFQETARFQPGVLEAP
Chain of Tyrosine-protein kinase BTK (Homo sapiens) (Q06187 whole entry): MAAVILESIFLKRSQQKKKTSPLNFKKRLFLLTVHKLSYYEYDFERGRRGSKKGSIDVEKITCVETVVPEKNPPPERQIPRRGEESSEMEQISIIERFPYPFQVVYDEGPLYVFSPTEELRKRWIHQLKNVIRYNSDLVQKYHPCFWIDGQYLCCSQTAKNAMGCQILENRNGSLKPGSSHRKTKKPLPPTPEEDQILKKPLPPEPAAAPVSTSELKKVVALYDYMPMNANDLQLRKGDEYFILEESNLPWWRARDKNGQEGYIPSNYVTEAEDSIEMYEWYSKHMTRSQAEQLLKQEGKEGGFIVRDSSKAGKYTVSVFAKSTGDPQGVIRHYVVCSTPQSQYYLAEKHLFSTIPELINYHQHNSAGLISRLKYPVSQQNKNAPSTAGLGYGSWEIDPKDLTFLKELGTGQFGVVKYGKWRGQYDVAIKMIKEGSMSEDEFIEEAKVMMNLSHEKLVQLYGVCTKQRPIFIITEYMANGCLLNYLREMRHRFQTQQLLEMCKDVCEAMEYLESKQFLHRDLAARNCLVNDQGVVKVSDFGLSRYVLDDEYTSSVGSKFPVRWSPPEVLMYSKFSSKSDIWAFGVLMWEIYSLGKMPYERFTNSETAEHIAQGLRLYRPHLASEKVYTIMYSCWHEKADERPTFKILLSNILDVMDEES
Chain of Insulin-like growth factor 1 receptor (Homo sapiens) (P08069 31-736 limits assumed): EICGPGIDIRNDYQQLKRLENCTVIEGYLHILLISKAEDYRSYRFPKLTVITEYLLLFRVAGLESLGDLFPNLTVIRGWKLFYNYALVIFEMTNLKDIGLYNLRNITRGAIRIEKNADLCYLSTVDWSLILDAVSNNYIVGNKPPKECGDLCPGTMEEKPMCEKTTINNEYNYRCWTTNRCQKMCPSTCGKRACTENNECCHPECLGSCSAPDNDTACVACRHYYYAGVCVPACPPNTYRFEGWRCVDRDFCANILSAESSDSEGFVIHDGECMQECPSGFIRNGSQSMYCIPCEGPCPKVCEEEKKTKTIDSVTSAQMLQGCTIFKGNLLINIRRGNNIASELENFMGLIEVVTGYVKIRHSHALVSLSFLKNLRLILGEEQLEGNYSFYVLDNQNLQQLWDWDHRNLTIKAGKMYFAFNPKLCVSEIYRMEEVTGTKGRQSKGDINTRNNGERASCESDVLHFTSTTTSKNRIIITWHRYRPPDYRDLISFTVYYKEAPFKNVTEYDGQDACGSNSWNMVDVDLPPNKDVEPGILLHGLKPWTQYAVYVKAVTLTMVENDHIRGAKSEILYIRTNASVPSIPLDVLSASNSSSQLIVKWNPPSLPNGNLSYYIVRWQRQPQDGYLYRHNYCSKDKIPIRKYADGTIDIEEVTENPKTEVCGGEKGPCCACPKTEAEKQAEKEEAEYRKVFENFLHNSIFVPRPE
Chain of Insulin-like growth factor 1 receptor (Homo sapiens) (P08069 741-1367 limits assumed): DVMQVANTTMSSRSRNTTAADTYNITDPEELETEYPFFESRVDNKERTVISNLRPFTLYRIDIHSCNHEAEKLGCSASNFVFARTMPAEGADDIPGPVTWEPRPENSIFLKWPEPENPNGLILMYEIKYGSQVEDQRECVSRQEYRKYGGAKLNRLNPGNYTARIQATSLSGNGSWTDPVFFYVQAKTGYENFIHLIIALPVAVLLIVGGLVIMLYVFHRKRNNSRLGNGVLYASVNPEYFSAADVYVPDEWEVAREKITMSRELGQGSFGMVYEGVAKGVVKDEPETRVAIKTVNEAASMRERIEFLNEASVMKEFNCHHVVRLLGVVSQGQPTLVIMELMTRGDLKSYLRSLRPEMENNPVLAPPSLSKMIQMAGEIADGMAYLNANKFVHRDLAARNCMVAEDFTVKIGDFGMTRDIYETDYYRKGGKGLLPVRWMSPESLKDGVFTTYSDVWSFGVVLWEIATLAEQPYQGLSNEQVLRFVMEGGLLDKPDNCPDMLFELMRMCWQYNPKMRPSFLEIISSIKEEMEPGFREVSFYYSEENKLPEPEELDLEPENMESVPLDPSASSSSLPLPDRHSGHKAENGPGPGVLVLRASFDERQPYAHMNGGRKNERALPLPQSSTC
Chain of Epidermal growth factor receptor (Homo sapiens) (P00533 whole entry): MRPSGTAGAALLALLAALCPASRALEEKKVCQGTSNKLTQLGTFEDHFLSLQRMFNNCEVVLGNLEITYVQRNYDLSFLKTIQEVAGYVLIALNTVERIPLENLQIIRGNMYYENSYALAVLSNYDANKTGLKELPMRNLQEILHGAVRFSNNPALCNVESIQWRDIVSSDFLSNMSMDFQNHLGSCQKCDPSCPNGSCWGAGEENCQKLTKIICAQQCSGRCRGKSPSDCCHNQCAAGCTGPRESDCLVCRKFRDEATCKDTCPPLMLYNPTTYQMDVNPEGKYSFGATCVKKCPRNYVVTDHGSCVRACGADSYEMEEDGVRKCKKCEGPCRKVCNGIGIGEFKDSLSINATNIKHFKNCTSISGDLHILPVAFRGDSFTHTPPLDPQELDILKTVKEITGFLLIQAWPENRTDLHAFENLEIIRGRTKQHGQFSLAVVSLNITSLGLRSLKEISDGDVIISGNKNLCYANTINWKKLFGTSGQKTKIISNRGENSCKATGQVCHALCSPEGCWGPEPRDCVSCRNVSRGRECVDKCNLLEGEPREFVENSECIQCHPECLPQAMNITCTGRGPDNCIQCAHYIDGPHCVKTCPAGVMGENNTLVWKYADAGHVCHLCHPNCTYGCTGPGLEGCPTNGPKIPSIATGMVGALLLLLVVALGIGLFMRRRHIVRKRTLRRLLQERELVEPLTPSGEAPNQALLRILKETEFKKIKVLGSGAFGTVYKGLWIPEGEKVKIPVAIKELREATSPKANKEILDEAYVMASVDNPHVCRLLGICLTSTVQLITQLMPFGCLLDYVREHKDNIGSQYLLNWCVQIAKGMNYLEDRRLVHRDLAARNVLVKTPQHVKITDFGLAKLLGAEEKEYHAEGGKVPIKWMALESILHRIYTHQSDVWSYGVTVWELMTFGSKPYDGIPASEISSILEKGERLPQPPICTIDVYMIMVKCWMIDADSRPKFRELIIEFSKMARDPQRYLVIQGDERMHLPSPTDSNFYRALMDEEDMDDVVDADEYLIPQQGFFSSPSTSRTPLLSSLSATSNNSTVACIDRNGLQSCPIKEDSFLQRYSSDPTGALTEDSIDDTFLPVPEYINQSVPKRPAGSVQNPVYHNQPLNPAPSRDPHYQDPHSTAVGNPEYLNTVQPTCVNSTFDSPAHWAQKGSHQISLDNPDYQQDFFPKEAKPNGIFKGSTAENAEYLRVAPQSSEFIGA
Chain of Platelet-derived growth factor receptor beta (Homo sapiens) (P09619 whole entry): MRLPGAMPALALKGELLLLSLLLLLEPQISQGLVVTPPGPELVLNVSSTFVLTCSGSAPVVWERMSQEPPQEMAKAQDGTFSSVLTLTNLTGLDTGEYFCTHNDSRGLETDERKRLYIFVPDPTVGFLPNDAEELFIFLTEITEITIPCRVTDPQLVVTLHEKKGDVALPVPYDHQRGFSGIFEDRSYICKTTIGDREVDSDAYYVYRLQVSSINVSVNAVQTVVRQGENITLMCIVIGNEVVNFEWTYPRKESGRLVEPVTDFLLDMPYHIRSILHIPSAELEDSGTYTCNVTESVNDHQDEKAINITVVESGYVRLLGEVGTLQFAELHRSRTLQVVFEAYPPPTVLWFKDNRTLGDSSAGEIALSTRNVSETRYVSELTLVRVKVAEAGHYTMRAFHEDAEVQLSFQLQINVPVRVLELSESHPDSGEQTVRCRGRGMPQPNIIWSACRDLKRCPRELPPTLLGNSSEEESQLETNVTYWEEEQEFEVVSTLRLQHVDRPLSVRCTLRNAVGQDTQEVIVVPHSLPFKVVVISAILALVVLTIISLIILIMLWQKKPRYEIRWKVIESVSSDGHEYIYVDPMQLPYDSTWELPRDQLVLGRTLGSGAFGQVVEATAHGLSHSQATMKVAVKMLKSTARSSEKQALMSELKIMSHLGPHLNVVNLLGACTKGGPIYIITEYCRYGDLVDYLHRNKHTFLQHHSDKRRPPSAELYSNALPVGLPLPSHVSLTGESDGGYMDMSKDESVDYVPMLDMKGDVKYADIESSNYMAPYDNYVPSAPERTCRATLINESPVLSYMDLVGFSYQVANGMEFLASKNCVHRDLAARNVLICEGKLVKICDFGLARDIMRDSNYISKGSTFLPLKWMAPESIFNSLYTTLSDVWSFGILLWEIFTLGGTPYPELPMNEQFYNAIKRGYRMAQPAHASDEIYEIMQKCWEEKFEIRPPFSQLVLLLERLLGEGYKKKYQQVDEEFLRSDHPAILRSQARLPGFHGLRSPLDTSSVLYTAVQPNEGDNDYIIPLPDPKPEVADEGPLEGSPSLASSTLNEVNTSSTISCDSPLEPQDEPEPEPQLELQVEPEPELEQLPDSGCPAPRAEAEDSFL
Chain of Serine/threonine-protein kinase pim-1 (Homo sapiens) (P11309 whole entry, looked up): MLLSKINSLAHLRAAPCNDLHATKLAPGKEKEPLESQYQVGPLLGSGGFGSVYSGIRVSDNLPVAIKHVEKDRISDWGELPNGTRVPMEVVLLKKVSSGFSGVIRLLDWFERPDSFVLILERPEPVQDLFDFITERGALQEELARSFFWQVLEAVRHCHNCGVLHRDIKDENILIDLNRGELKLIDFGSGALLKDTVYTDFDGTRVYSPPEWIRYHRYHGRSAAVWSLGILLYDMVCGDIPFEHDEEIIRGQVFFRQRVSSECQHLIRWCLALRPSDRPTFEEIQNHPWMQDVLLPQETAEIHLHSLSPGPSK

Row | Structure (SMILES) | IC50 (NIH3T3) [µM] | IC50 [1] [µM] | also measured
1 | CCCCCCCCCC(NC(=O)CNC(=O)OCc1ccccc1)C(=O)NCc1ccc(OC)cc1 (racemic) | 55 | 19 | inhibition (Homo sapiens): Dose-dependent effect
2 | CCCCCCCC(NC(=O)CNC(=O)OCc1ccccc1)C(=O)NC1CCCCC1 (racemic) | 40 | 30 | –
3 | COc1ccc(CNC(=O)C(CC(C)C)NC(=O)CNC(=O)OCc2ccccc2)cc1 (racemic) | > 100 | > 100 | –
4 | COc1ccc(CNC(=O)C(Cc2ccccc2)NC(=O)CNC(=O)OCc2ccccc2)cc1 (racemic) | > 100 | > 100 | –
5 | CCCCCCCCCC(NC(=O)[C@H](Cc1ccccc1)NC(=O)OCc1ccccc1)C(=O)NCc1ccc(OC)cc1 (mixture of isomers) | > 200 | 68 | –
6 | CCCCCCCCC[C@@H](NC(=O)CNC(=O)OCc1ccccc1)C(=O)NCc1ccc(OC)cc1 | – | – | inhibition (Homo sapiens): Active
7 | CCCCCCCCCC(NC(=O)CNC(=O)OCc1ccccc1)C(=O)NCCc1ccccc1 (racemic) | – | – | inhibition [2]: Active; inhibition [3]: inactive; inhibition [4]: inactive; inhibition [5]: inactive; inhibition [6]: inactive; inhibition [7]: inactive; inhibition (RAS-3T3 [8]): 90%; inhibition [9]: inactive; inhibition [10]: inactive; inhibition [11]: inactive; inhibition [12]: Dose-dependent effect; inhibition [13]: inactive; inhibition [14]: inactive; inhibition [15]: inactive; inhibition [16]: inactive; inhibition [17]: inactive; inhibition (RAS-3T3 [18]): inactive; inhibition (RAS-3T3 [19]): Active
8 | CCCCCCCC(NC(=O)CNC(=O)OCc1ccccc1)C(=O)NCCc1ccccc1 (racemic) | 33 | 20 | –
9 | CCCCCCCC(NC(=O)CNC(=O)OCc1ccccc1)C(=O)NCc1ccc(OC)cc1OC (racemic) | 50 | 40 | –
10 | COc1ccc(CNC(=O)C(Cc2ccc(OC)cc2)NC(=O)CNC(=O)OCc2ccccc2)cc1 (racemic) | > 100 | > 100 | –
11 | CCCCCCCC(NC(=O)CNC(=O)OCc1ccccc1)C(=O)NCc1ccc(OC)cc1 (racemic) | 40 | 40 | –
12 | CCCCCCCCC[C@H](NC(=O)CNC(=O)OCc1ccccc1)C(=O)NCc1ccc(OC)cc1 | – | – | inhibition (Homo sapiens): Active
13 | CCCCCCCCCC(NC(=O)[C@H](C)NC(=O)OCc1ccccc1)C(=O)NCc1ccc(OC)cc1 (mixture of isomers) | 150 | 55 | –
14 | COc1ccc(CNC(=O)C(NC(=O)CNC(=O)OCc2ccccc2)C2CCCCC2)cc1 (racemic) | 50 | 40 | –
15 | CCCCCCCCCC(NC(=O)[C@H](CC(C)C)NC(=O)OCc1ccccc1)C(=O)NCc1ccc(OC)cc1 (mixture of isomers) | > 200 | 50 | –
16 | CCCCCCCCCC(C(=O)NCc1ccc(OC)cc1)N(C)C(=O)CNC(=O)OCc1ccccc1 (racemic) | 30 | 30 | –
17 | COc1ccc(CNC(=O)C(CCCCCNC(=O)OC(C)(C)C)NC(=O)CNC(=O)OCc2ccccc2)cc1 (racemic) | > 100 | > 100 | –
18 | CCCCCCCC(NC(=O)CNC(=O)OCc1ccccc1)C(=O)NCc1ccccc1 (racemic) | 38 | 33 | –

Source: ChEMBL document CHEMBL3112533, “Synthesis of novel, peptidic kinase inhibitors with cytostatic/cytotoxic activity” (Bioorg Med Chem, 2014)
